# Assay results taken from PubChem BioAssay AID504383 (The Scripps Research Institute Molecular Screening Center, 2011).
# Among all 2,500 compounds or so, about 1,200 (48%) were called active. The set was probably picked from earlier hits. The list shows a part of the results. A number with no mark means an inactive call.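 Rule for the calls: active = mean activation above the low control average plus 3 SD, as set in the primary screen (cut at about 12% in these data); inactive = the rest.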
# Biological target: Troponin I, cardiac muscle (Homo sapiens) + Troponin T, cardiac muscle (Homo sapiens) + Troponin C, slow skeletal and cardiac muscles (Homo sapiens) (UniProt P19429+P45379+P63316)
# Assay: calcium sensitizers of cardiac thin filaments – biochemical, IANBD-TnC fluorescence, triplicate, confirmation (AID 504383);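 note: 0% = DMSO at 0.472 mM calcium and 100% = DMSO at 2.9 mM calcium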
# Details: IANBD-labeled cardiac RTF, Ca2+ sensitivity fluorescence; at 7.2 µM; hits give high values; scaled from EC20 to saturating calcium; tested at EC20 calcium, 0.472 mM
# How it was run: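 System: Labelled thin filament complex | Technique: Filament fluorescence intensity | Benchmarks: Low control EC20 calcium, high control EC100 calcium | Timing: 15 min at 25 °C | Compound dosing: One dose, 7.2 µM nominal | Probe or stimulus: Ca2+ 0.472 mM, EC20 level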
row,SMILES,activation
1,CC1(C)CC2CC(C)(CN2CC(=O)C(C#N)c2ccccc2)C1 (configuration not stated),7.07%
2,O=C(CCCN1C(=O)c2ccccc2C1=O)Nc1ccc(S(=O)(=O)N2CCCCC2)cc1,4.61%
3,C=CCNC(=S)NNC(=O)c1ccc(OCC(C)C)cc1,4.58%
4,NC(=O)c1c(NC(=O)C2COc3ccccc3O2)sc2c1CCN(Cc1ccccc1)C2 (configuration not stated),5.35%
5,CN(C)c1ccc(NC2=C([N+](=O)[O-])CS(=O)(=O)C2)cc1,12.2% (active)
6,O=C(CSCc1ccco1)NC1CCCC1,13.6% (active)
7,Nc1c(S(=O)(=O)c2ccccc2)c2nc3ccccc3nc2n1/N=C/c1ccco1,4.69%
8,CC1=CC(=C(C#N)c2nc3ccccc3s2)C=C(C)N1c1ccc(F)cc1,74.2% (active)
9,C#Cc1ccc([C@@H]2C=C(C(=O)OCC=C)O[C@H](OCCCCO)C2)cc1,9.72%
10,O=S(=O)(/C=C/c1ccccc1)N1CCc2ccccc2C1,11.1%
11,CC1=CC2=NC(=O)/C(=C\c3ccc(-c4cccc(Cl)c4)o3)C(=N)N2O1,101% (active)
12,O=C(NCc1ccco1)C1CCC(N2C(=O)C3C4CCC(C4)C3C2=O)CC1 (configuration not stated),6.57%
13,C[n+]1ccc(/C=C/c2c[nH]c3ccc(F)cc23)cc1,5.69%
14,Cc1nc2ccc(Cl)cc2nc(C)/c1=N\O,6.95%
15,O=C(O)C(c1ccccc1)N1C(=O)/C(=C\c2ccc(-c3ccc(Br)cc3)o2)SC1=S (configuration not stated),186% (active)
16,Cc1sc2nc(COC(=O)c3cccc(S(=O)(=O)N(C)c4ccccc4)c3)[nH]c(=O)c2c1C,2.91%
17,COc1ccc(NC(=O)Cc2ccccc2)cn1,9.43%
18,COc1ccc(NC(=O)CSc2ccc3c4c(cccc24)C(=O)c2ccccc2-3)cc1,19.2% (active)
19,O=C(NC(NC(=S)Nc1ccccc1C(=O)O)C(Cl)(Cl)Cl)c1ccco1 (configuration not stated),5.56%
20,CCCCC1OC23CCCCC2C(C#N)(C#N)C1(C#N)C(=N)O3 (configuration not stated),13% (active)
21,CN1/C(=C\C=C2/SC(=S)NC2=O)C(C)(C)c2ccccc21,10.1%
22,Cc1ccc2c(c1)[C@H]1[C@H](CO2)[C@H](c2ccccc2)[C@]2(C)C(=O)N(Cc3ccc(F)cc3)CC(=O)N12,4.21%
23,c1ccc(-n2ncc(-c3nn[nH]n3)n2)cc1,163% (active)
24,Cn1nc(-c2ccccc2)c(C(=O)Nc2ccc(C(F)(F)F)cc2)c1Cl,26.2% (active)
25,COc1ccc(N2CCN(C(=O)Cn3nnc(-c4ccccc4N)n3)CC2)cc1,46.5% (active)

row,SMILES,activation
1,Cc1cc(NC(=O)CCC(=O)N(CCC(C)C)C(C(=O)NC2CCCC2)c2cccnc2)no1 (configuration not stated),3.5%
2,Cc1ccccc1N=Cc1cc2c(cc1O)OC(N)=C(C#N)C2c1ccccc1 (configuration not stated),15.4% (active)
3,CC(C)(C)NC(=O)[C@@H]1CN(Cc2cccnc2)CCN1C[C@@H](O)C[C@@H](Cc1ccccc1)C(=O)N[C@H]1c2ccccc2C[C@H]1O,158% (active)
4,COc1cccc(/C=N/Nc2nnc3c(n2)[nH]c2ccccc23)c1OC,13.1% (active)
5,O=C1c2ccccc2-c2onc3c(N4CCN(CCO)CC4)cc(N4CCN(C(=O)c5ccco5)CC4)c1c23,7.32%
6,O=C(Nc1ccc2c(c1)OCO2)c1ccc2c(c1)OCO2,16.1% (active)
7,CC(C)(C)OC(=O)[C@H](Cc1ccccc1)NC(=O)c1nc[nH]c1C(=O)NCc1ccccc1,25.1% (active)
8,CN(N=Nc1ccc([N+](=O)[O-])cc1)c1ccccc1,36.2% (active)
9,Cc1cc(C)n2nc3nc4c(cc3c2n1)CCCC4,89.3% (active)
10,Cc1nn(-c2ccccc2)c(N2CCCC2)c1/C=C1\N=C(c2ccc(OC(C)C)cc2)OC1=O,9.02%
11,Cc1ccc2c(c1)CCCN2CC(=O)N(C)c1c(N)n(Cc2ccccc2)c(=O)[nH]c1=O,1.27%
12,COC(=O)C1(C)NC(c2ccc(C)cc2)C2C(=O)N(c3ccc(F)cc3)C(=O)C21 (configuration not stated),17% (active)
13,CCOc1ccc(-c2nc3scc(-c4cccs4)c3c(=O)[nH]2)cc1,54.4% (active)
14,CN(C)c1ccc(/C=C(\C#N)C(=O)Nc2nc3c(s2)CCN(Cc2ccccc2)C3)cc1,6.43%
15,CN(C)c1ccc(/C=C/C(=O)c2cc(Cl)ccc2O)cc1,5.68%
16,COC(=O)c1ccc(S(=O)(=O)N(CCO)Cc2ccccc2)n1C,6.61%
17,Cc1nc(C)c2c(c1C(F)(F)F)-c1ccccc1C2(F)F,9.1%
18,CCn1c(Cc2ccccc2)nnc1SCC(=O)OC(C)C,11.8% (active)
19,COCCN(C(=O)CN1CCCc2ccccc21)c1c(N)n(Cc2ccccc2)c(=O)[nH]c1=O,18.8% (active)
20,CCOC(=O)CNc1ccc2c(c1)OCO2,15.4% (active)
21,CN1CCS/C1=C/C=C1/SC(=S)N(Cc2ccccc2)C1=O,2.39%
22,CN(Cc1ccccc1)C(=O)N1CCOCC1,12.1% (active)
23,CN(C)c1ccc(/C=C(\C#N)C(=O)c2ccccc2)cc1,9.54%
24,CCOc1ccc(S(=O)(=O)n2ccnc2)c2ccccc12,12.2% (active)
25,CCOc1ccc(CCNC(=O)C2CCCN(S(=O)(=O)N3CCOCC3)C2)cc1OCC (configuration not stated),15.7% (active)

row,SMILES,activation
1,Cc1ccc(S(=O)(=O)N2CCOCC2)cc1C(=O)N1C(=O)c2cccc(N)c2C1=O,8.84%
2,Cc1ccc(C2C(C#N)=C(N)SC(N)=C2C#N)cc1,9.26%
3,CCN1CCN(Cc2c(O)ccc3c2O/C(=C\c2ccc(C)cc2)C3=O)CC1,5.39%
4,Cc1c2ccccc2nc2c(F)c(N(C)C)c(F)c(F)c12,19.2% (active)
5,CC(=O)Nc1ccc(S(=O)(=O)Nc2nc3ccccc3nc2Nc2ccc(N)cc2)cc1,5.97%
6,N#Cc1ccc(CSc2nnc(-c3cnccn3)o2)cc1,221% (active)
7,CCN(CC)c1ccc2cc(S(=O)(=O)c3ccc(C)cc3)c(=O)oc2c1,32.5% (active)
8,Cc1ccc(CCC(=O)Nc2cc(Cl)ccc2Cl)o1,7.16%
9,COc1ccccc1NCC(=O)NC(=O)NC1CCCCC1,13.1% (active)
10,NS(=O)(=O)c1ccc(N2N=C(c3ccccc3)CC2c2ccccc2)cc1 (configuration not stated),31% (active)
11,COC1C/C(=N\O)C2OC(c3ccccc3)OCC2O1 (configuration not stated),6.29%
12,S=C(Nc1ccc(N2CCOCC2)cc1)Nc1ccc2nc(-c3ccco3)c(-c3ccco3)nc2c1,43.1% (active)
13,COc1ccc(N2C(=O)[C@@H]3[C@H](C2=O)[C@H]2c4ccccc4C=CN2[C@@H]3C(=O)Nc2ccccc2)cc1,55.7% (active)
14,COc1ccccc1NS(=O)(=O)c1cc(NC(=O)CCNC(C)=O)ccc1N1CCCCC1,4.68%
15,O=C(CSc1nc2cc(Cl)ccc2s1)c1cc2ccccc2o1,107% (active)
16,CCOC(=O)c1ccc(-n2c(CCC(=O)O)ccc2-c2cccs2)cc1,2.47%
17,CCn1cc(Cl)c(C(=O)NNC(=O)CCn2cc([N+](=O)[O-])cn2)n1,23.9% (active)
18,CC1=NN(c2ccc(Br)cc2)C(=O)/C1=C/c1ccc(-c2ccccc2C(=O)O)o1,10.1%
19,O=C(COC(=O)C1(c2ccccc2F)CCCC1)Nc1ncc(C(F)(F)F)cc1Cl,4.8%
20,Cc1ccc(C(C(=O)NC(C)(C)C)N(C(=O)c2csnn2)C2CC2)cc1 (configuration not stated),100% (active)
21,Cn1cccc1Cc1nnc(SCC(=O)Nc2ccc(F)cc2F)n1-c1ccc(F)cc1,7.53%
22,CCNC(=O)COc1ccc(-c2ccccc2)cc1,4.33%
23,Cc1cc(C)c2c(SC(C)C)nc(N)nc2n1,18.3% (active)
24,Cc1cc(=O)c2c([nH]1)c(C)cc1[nH]c(C)c(C)c12,9.89%
25,N#CCCN(C(=O)c1ccco1)c1ccccc1,4250% (active)

row,SMILES,activation
1,COc1ccc(Cl)cc1NC(=O)CN(C)C(=O)c1ccc(N2CCCCCC2)c([N+](=O)[O-])c1,59.6% (active)
2,N#Cc1ccc(S(=O)(=O)NC2CCCCNC2=O)cc1 (configuration not stated),93.6% (active)
3,O=C(C1=C(O)C(=O)N(c2nccs2)C1c1ccccc1)c1cc2ccccc2o1 (configuration not stated),5.32%
4,CC1(C)CC(=O)C=C(Nc2ccccc2N)C1,31.4% (active)
5,O=C(NCc1ccco1)c1cc(-c2cccc(Cl)c2)on1,4.34%
6,CCC(=O)N(C)CCc1cc2c(c(OC)c1/C=N/NC(=O)c1ccc(Br)cc1)OCO2,8.22%
7,COc1ccc(C2CC(c3ccncc3)=NN2c2ccc(S(N)(=O)=O)cc2)cc1 (configuration not stated),13.1% (active)
8,O=C1N(c2ccc(Cl)cc2)C(c2ccccc2)N2CCCN12 (configuration not stated),5.52%
9,CN(CC(=O)N1CCN(c2ncccn2)CC1)S(=O)(=O)c1ccc(Cl)cc1,4.61%
10,CCC/C(C#Cc1ccc(N(C)C)cc1)=C1/c2ccccc2C(=O)N1c1ccccc1,94.7% (active)
11,O=C(NCc1cccc(F)c1)c1cccc2c1C(=O)c1ccc(N3CCC(Cc4ccccc4)CC3)cc1S2(=O)=O,14.5% (active)
12,COc1ccc(CNS(=O)(=O)c2cc(-c3cc(C)no3)ccc2OC)cc1OC,24.2% (active)
13,COc1cc(OC)c(C(=O)NC2CCCCCC2)cc1OC,-0.45%
14,COc1ccc(/C=N/NC(=O)Cn2c(Cc3ccc(OC)c(OC)c3)nc3ccccc32)cc1,15% (active)
15,C=CCN1C(=O)c2cccc3c(N4CCCCC4)ccc(c23)C1=O,15.9% (active)
16,COc1ccc(N2CCN(C(=O)c3ccc(OCC4CCCO4)cc3)CC2)cc1 (configuration not stated),71% (active)
17,CCCc1ccc(C(=O)NNc2cc(Cl)ccc2Cl)cc1,1.21%
18,COc1ccc(N2C(N)=NC(N)=NC2(C)C)cc1,1.33%
19,CCCN1C=CC(=CC=C(C#N)C#N)C=C1,28% (active)
20,Cc1ccsc1C1NC(=O)c2c(sc3c2CCN(C)C3)N1 (configuration not stated),63.1% (active)
21,O=C(CN1CCN(c2ccccc2F)CC1)NCc1ccc(Cl)cc1,13% (active)
22,N#Cc1c(NC(=O)/C=C/C(=O)O)sc2c1CCN(Cc1ccccc1)C2,13.4% (active)
